This is a sample that favours compounds with a hit; in the whole collection about 5.8% have one here.
GASC1 inh: KDM4C (human) demethylase inhibition. Q9H3R0. GST-KDM4C 2-372, H3K9me3 peptide, LANCE TR-FRET. inhibition, % at 12.5 µM. 96,000 tested, 0.15% active;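 active = mean replicate inhibition above about 25%, with at least 55% of replicates also reaching it, limit read from the data, passing the limit was not always enough; inconclusive = only one of those two conditions met; inactive = neither condition met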
Target sequence (Q9H3R0 2-372 limits assumed): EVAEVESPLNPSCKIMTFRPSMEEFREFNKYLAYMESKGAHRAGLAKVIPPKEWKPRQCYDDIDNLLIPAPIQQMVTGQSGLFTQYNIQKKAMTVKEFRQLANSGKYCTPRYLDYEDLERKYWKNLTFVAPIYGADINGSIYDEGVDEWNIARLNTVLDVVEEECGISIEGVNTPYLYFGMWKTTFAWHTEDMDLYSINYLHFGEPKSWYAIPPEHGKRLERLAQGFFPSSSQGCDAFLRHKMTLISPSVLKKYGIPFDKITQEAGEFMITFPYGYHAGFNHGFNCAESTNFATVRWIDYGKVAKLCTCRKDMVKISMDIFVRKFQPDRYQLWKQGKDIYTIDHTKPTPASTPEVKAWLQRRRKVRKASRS
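Material: N-terminal GST-fused human GASC-1 (KDM4C) fragment, residues 2-372. Input: 10 nM enzyme. Incubation: enzyme reaction 30 min, then detection 60 min, both room temperature. Doses: one test concentration per compound. Read-out basis: inhibition from TR-FRET ratio decrease. Detection: LANCE TR-FRET, excitation 340 nm, emissions 618 and 671 nm.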
IDH1 mut inh: IDH1 R132H (human) inhibition; inhibition, % at 10 µM; 70,000 tested, 0.18% active; AID 624101; O75874; IDH1 R132H reductase, diaphorase/resazurin fluorescence, 60 min; in the data active = inhibition above about 34%; inconclusive = no clear call, values can overlap the other calls; inactive = below about 11%;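 note: 0% = DMSO and 100% = no enzyme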
Target sequence (O75874 whole entry R132H): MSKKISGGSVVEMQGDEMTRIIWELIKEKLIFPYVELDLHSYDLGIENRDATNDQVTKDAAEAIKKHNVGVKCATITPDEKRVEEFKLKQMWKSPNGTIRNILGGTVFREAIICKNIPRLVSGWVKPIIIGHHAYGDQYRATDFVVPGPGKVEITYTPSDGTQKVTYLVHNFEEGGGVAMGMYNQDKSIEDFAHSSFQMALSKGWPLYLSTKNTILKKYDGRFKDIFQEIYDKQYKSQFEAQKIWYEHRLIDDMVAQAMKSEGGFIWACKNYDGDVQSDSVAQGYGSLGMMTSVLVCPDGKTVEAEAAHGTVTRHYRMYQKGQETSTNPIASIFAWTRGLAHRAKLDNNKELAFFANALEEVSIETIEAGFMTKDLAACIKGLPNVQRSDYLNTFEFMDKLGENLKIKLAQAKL
Pf Dd2 inh: P. falciparum Dd2 growth inhibition | SYBR Green, 72 h; active compounds read low | activity change, % at 10 µM | 94,000 tested, 2.3% active | AID 1159554; in the data active = activity change below about -80%; inconclusive = no clear call, values can overlap the other calls
T cruzi growth-1: inhibitors of T. cruzi proliferation. T. cruzi beta-gal in NIH3T3, GalScreen luminescence, 90 h. inhibition, % at 8.34 µM. 77,000 tested, 5.9% active. AID 624255;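 active = mean inhibition above about 93%, with at least 55% of replicates each passing it, limit read from the data, passing the limit was not always enough; inconclusive = only one of those two conditions holds; inactive = neither condition holds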
T cruzi growth-2: Trypanosoma cruzi proliferation inhibition. shares compounds with T cruzi growth-1. 5,600 tested, 72% active. T. cruzi beta-gal in NIH3T3, GalScreen luminescence, 90 h. AID 651739. inhibition, % at 8.35 µM;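 active = mean replicate inhibition above about 95% and at least 55% of replicates individually reaching it, limit read from the data; inconclusive = only one of the two criteria is met; inactive = neither criterion is met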
T cruzi growth-3: inhibitors of T. cruzi proliferation; shares compounds with T cruzi growth-1; T. cruzi beta-gal in NIH3T3, GalScreen luminescence, 90 h; inhibition, % at 2.09 µM; 5,600 tested, 21% active; AID 651740;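 active = mean inhibition above about 95%, with at least 55% of replicates also reaching it, limit read from the data; inconclusive = meets just one of the two conditions; inactive = meets neither condition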;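 note: plate controls were neutral control median for no effect and positive control median for full effect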
3T3 cytotox: kills mouse NIH/3T3 fibroblasts. shares compounds with T cruzi growth-1. NIH/3T3 viability, CellTiter-Glo ATP luminescence, 90 h. cytotoxicity (signal decrease), % at 8.35 µM. 5,600 tested, 14% active. AID 651742;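 active = mean signal decrease across replicates above about 35% based on untreated-well scatter, with enough replicates individually passing, limit read from the data; inconclusive = no rule stated though some were filed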;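 note: 0% = median of neutral control wells and 100% = median of positive control wells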
3T3 cytotox 2: NIH/3T3 (mouse) viability loss | shares compounds with T cruzi growth-1 | NIH/3T3 viability, CellTiter-Glo ATP luminescence, 90 h | inhibition, % at 24.9 µM | 5,600 tested, 56% active;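 active = mean loss of cell viability signal at or above a set limit, and enough replicates individually reaching it; inconclusive = meets only the mean limit or only the replicate share; inactive = meets neither condition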;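 note: 0% = median of neutral control wells and 100% = median of positive control wells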
* hit, by the source's call; ? = inconclusive; nt = no result shown.

SMILES	GASC1 inh	IDH1 mut inh	Pf Dd2 inh	T cruzi growth-1	T cruzi growth-2	T cruzi growth-3	3T3 cytotox	3T3 cytotox 2
CN(C)C=NC(=O)c1ccc(-c2cccs2)s1	nt	-0.5	nt	nt	nt	nt	nt	nt
OC[C@@H]1[C@H](c2ccc(C#Cc3ccccc3F)cc2)[C@H]2CN(CC3CCOCC3)CCCCN12	-1.2	nt	-52.4	105.6*	101.1*	109.6*	39.7*	103.7*
O=C(CCC1COc2ccccc2O1)Nc1ncc(C(F)(F)F)cc1Cl (stereo not given)	nt	2.0	nt	nt	nt	nt	nt	nt
C[C@H]1CN([C@@H](C)CO)S(=O)(=O)c2ccc(C#Cc3ccccc3)cc2O[C@H]1CN(C)S(=O)(=O)c1ccccc1F	-3.8	-0.4	-63.8	123.1*	105.7*	?	16.3	-4.8
C[C@H]1CN([C@@H](C)CO)S(=O)(=O)c2ccc(C#CC3CC3)cc2O[C@H]1CN(C)Cc1cccc(F)c1	9.3	-1.5	-27.5	nt	nt	nt	nt	nt
O=C(C[C@@H]1CC[C@H]2[C@@H](COC[C@@H](O)CN2C(=O)Nc2cccc(Cl)c2)O1)N1CCCCC1	-2.2	nt	-6.4	95.4*	64.2	16.4	-2.2	15.3
C[C@@H]1CN([C@@H](C)CO)C(=O)c2cc(-c3ccncc3)cnc2O[C@H]1CN(C)Cc1ccc(Oc2ccccc2)cc1	1.7	0.2	-61.4	93.6*	101.7*	68.8	40.7*	104.4*
CN(C)CC#Cc1ccc([C@H]2[C@H](CO)N3CCCCN(C(=O)CN(C)C)C[C@@H]23)cc1	3.3	nt	-89.3*	?	75.6	16.2	15.0	25.1
C[C@@H]1CN([C@@H](C)CO)S(=O)(=O)c2ccc(C#CC3CC3)cc2O[C@H]1CN(C)Cc1ccccc1	0.8	0.7	-51.5	119.8*	95.0*	76.4	49.6*	106.3*
COc1ccc(N(CC(=O)Nc2ccccc2-c2ccccc2)S(C)(=O)=O)cc1	nt	-0.2	nt	nt	nt	nt	nt	nt
COc1ccccc1NC(=O)CSc1nc(O)cc(=O)n1-c1ccccc1	nt	-0.3	nt	nt	nt	nt	nt	nt
C[C@@H]1CN([C@@H](C)CO)C(=O)c2cc(NS(=O)(=O)c3ccccc3)ccc2O[C@H]1CN(C)Cc1ccc(C(F)(F)F)cc1	-0.2	nt	9.6	94.3	nt	nt	nt	nt
N#Cc1ccc(NC(=O)Cn2ccc([N+](=O)[O-])n2)cc1	nt	-0.1	nt	nt	nt	nt	nt	nt
O=C(c1cccc(F)c1)N1CCCCN2[C@H](CO)[C@H](c3ccc(-c4cccnc4)cc3)[C@H]2C1	1.3	nt	-6.1	60.3	nt	nt	nt	nt
COCC#Cc1ccc([C@@H]2[C@@H](CO)N3CCCCN(C(=O)CN(C)C)C[C@H]23)cc1	-0.7	nt	15.4	106.3*	76.4	-16.7	-5.7	1.8
C[C@H](C(=O)N(C)C[C@@H]1OCc2ccccc2-c2c(n(C)c3ccccc23)C(=O)N([C@H](C)CO)C[C@H]1C)c1ccccc1	-1.9	nt	-75.2	nt	nt	nt	nt	nt
O=C(COc1ccc(Cl)cc1)Nc1ccc(O)cc1C(=O)O	nt	-0.5	nt	nt	nt	nt	nt	nt
COCC(=O)N1CC[C@H]2[C@@H]1c1cc(-c3cccc(OC)c3)ccc1N(C)[C@H]2CO	1.7	nt	8.4	101.0*	107.9*	78.5	3.5	-6.6
Cc1ccc(-c2cc(C(=O)NCCCN3CCOCC3)c3cc(Br)ccc3n2)cc1	nt	0.0	nt	nt	nt	nt	nt	nt
C[C@@H]1CN([C@@H](C)CO)S(=O)(=O)c2ccc(C#CCN(C)C)cc2O[C@H]1CN(C)Cc1ccc2c(c1)OCO2	0.6	0.1	-44.1	111.3*	102.3*	93.9	44.8*	104.1*
Cc1cc(C(=O)Nc2cccc3c2O[C@H](CN(C)Cc2ccc(C(=O)Nc4ccccc4N)cc2)[C@@H](C)CN([C@@H](C)CO)C3=O)n(C)n1	-3.1	nt	-86.8*	106.2*	106.2*	85.6	10.4	22.6
CCCC#Cc1ccc2c(c1)O[C@H](CN(C)C(=O)C1CCC1)[C@H](C)CN([C@H](C)CO)S2(=O)=O	0.1	nt	-26.9	?	?	61.9	28.7	57.4*
C[C@@H]1CN([C@@H](C)CO)C(=O)c2c(c3ccccc3n2C)-c2ccccc2CO[C@H]1CN(C)S(C)(=O)=O	0.5	nt	5.9	20.8	nt	nt	nt	nt
C[C@H]1CN([C@@H](C)CO)C(=O)c2cc(C#CCc3ccccc3)cnc2O[C@H]1CN(C)CC1CC1	-1.3	-1.1	-56.7	56.9	nt	nt	nt	nt
CN1C(=O)c2cc(NC(=O)Nc3ccc(Cl)cc3)ccc2OC[C@H]2O[C@@H](CC(=O)NCCN3CCCCC3)CC[C@H]21	0.0	nt	0.3	-12.0	nt	nt	nt	nt
SMILES	GASC1 inh	IDH1 mut inh	Pf Dd2 inh	T cruzi growth-1	T cruzi growth-2	T cruzi growth-3	3T3 cytotox	3T3 cytotox 2
C[C@@H]1CN([C@H](C)CO)S(=O)(=O)c2ccc(C3=CCCC3)cc2O[C@H]1CN(C)CC1CCCC1	-1.5	-0.7	-57.4	105.2*	91.5	90.9	59.3*	104.7*
C[C@H](CO)N1C[C@H](C)[C@H](CN(C)C(=O)Cc2ccccn2)Oc2cc(C#Cc3ccccc3)ccc2S1(=O)=O	-0.6	2.4	-85.1*	103.8*	101.3*	26.9	27.8	24.5
O=C(C[C@@H]1C[C@H]2c3cc(NS(=O)(=O)c4ccc(F)cc4)ccc3O[C@H]2[C@@H](CO)O1)NCc1ccc(-c2ccccc2)cc1	-7.1	0.2	-18.1	91.6	nt	nt	nt	nt
CCOc1ccccc1NC(=O)CSc1nc2ccccc2c(=O)n1-c1ccc(Cl)cc1	nt	-0.4	nt	nt	nt	nt	nt	nt
Cc1noc(C)c1S(=O)(=O)Nc1ccc2c(c1)C(=O)N([C@H](C)CO)C[C@@H](C)[C@@H](CN(C)S(=O)(=O)c1ccc(Cl)cc1)OCCCC[C@H](C)O2	-0.8	2.4	-88.4*	82.3	nt	nt	nt	nt
C[C@H]1CCCCO[C@@H](CN(C)Cc2ccc(C(=O)O)cc2)[C@@H](C)CN([C@@H](C)CO)C(=O)c2cc(NC(=O)Nc3cccc4ccccc34)ccc2O1	8.2	-19.6	-34.7	15.3	nt	nt	nt	nt
CSc1ccccc1NC(=O)CN(c1cccc(F)c1)S(C)(=O)=O	nt	-0.7	nt	nt	nt	nt	nt	nt
Cc1ccccc1NC(=O)c1ccc(OCC(=O)Nc2ccccc2C(F)(F)F)cc1	nt	0.1	nt	nt	nt	nt	nt	nt
COc1cccc(NC(=O)COc2ccccc2C(=O)Nc2c(C)cccc2C)c1	nt	0.3	nt	nt	nt	nt	nt	nt

Bioassay records (PubChem)
